The data set is described as follows: Toxicity liver stage against HepG2, at 10uM. Further details: test concentration 10 uM, cell line HepG2-A16-CD81EGFP. Conditions: human, HepG2-A16-CD81EGFP cells; read-out: INHIBITION
The class given is cell-based. Put shortly:
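Uninfected HepG2-A16-CD81EGFP cells, 3 × 10^3 per well, 1536-well, plated on prespotted compound at 10 μM final, parasite-free screening media added to match infected plates; puromycin 10 μM positive, DMSO 0.5% negative; run in parallel with 48 h PbLuc assay at 37 °C, 5% CO2; viability by CellTiter-Glo luminescence, normalized to controls.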

Among the data in ChEMBL document CHEMBL4513216, “Probing the Open Global Health Chemical Diversity Library for Multistage-Active Starting Points for Next-Generation Antimalarials” (ACS Infect Dis, 2020) are cytotoxicity values, retold here.

As to `Cc1ccc(S(=O)(=O)Nc2ccc(-n3cccc3C(=O)O)c(C)c2)s1`, the cytotoxicity at 10 µM worked out at 6.15%.
Turning to `Cc1c(C(=O)N2CCC2(C)C)nnn1-c1cccc2cccnc12`, the cytotoxicity at 10 µM turned out to be 4.13%.
In the case of `CN(C)Cc1cc(C2CCN(C(=O)C3CCCNC3)CC2)nn1C` (configuration not stated) it was -8.67%.
In the case of `CC(=O)Nc1ccc(C(=O)Nc2cnc3n2CCCC3)c(C)c1` it was -1.14%; in that of `Cc1ccc(CCCC(=O)N2CCN(C3CCCN(C)C3)CC2)s1` (configuration not stated), 5.82%; in that of `Oc1cc(-c2ccsc2)nc(C2CCN(Cc3ccncc3)CC2)n1`, -7.7%.
In the case of `O=C1Nc2ccccc2CN(CC2CC2)C12CCNC2` (configuration not stated) it was 6.09%; in that of `Cc1cc(C(=O)N(C)Cc2cnn(C)c2C)n(C)n1`, 8.19%; in that of `Cc1nnc(N2CCOC(C)(C(=O)NC3CCCC3)C2)c2ccccc12` (configuration not stated), 7.92%.
On to `COc1nc2c(cc1C(=O)N(C)Cc1[nH]nc3c1CCC3)CCC2`, for which the cytotoxicity at 10 µM was -1.77%.
In the case of `CCn1cnnc1CNC(=O)c1cc(F)ccc1OC` it was -14.3%.
To `Cc1ccc(N2CCCC(N(C)Cc3c(C)noc3C)C2)nn1` (configuration not stated) belongs -14%.
In the case of `Cc1nnc(CN(Cc2cccc3c2OCO3)CC2CCCO2)n1C` (configuration not stated), the cytotoxicity at 10 µM turned out to be 3.93%.
To `Cc1nc(NC(=O)OC(C)(C)C)sc1C(N)=O` belongs -14.4%; to `CN(C)c1cnnc(N2CCN(C(=O)Cc3ccccc3)CC2)c1`, 5.5%.
As to `COc1ccc(C(=O)O)cc1-c1cccc(C(C)N(C)C)c1` (configuration not stated), the cytotoxicity at 10 µM was -7.13%.
In the case of `CC(=O)N(Cc1ncc(C)o1)C1CCN(Cc2cccc(C#N)c2)C1` (configuration not stated) it was 1.63%.
To `COCCCNC(=O)c1cc(-c2cnc(N(C)C)nc2)cn1CC1CC1` belongs 2.28%; to `COc1cc(CNCC(O)c2ccccc2F)cc2c1OCO2` (configuration not stated), -5.53%; to `CCc1nnc(CNC(=O)c2cc3c(nc2OC)CCC3)s1`, 0.156%.
In the case of `COc1ccc(N2CCN(C(=O)[C@@H]3C[C@@H](O)CN3)CC2(C)C)cc1` it was 4.95%.
As for `Cc1cc(C(=O)N2CCOC(c3nc(C(C)C)n[nH]3)C2)no1` (configuration not stated), the cytotoxicity at 10 µM is -5.13%.
To `CC(C)N1c2sc(-c3ccsc3)nc2CC1C(=O)NC1CCCC1` (configuration not stated) belongs 9.1%; to `c1cc(CCN2CCC(NCc3ccsc3)CC2)ccn1`, -11%; to `CC(=O)N1CC2(CCN(C(=O)c3cccc4[nH]ccc34)CC2)C1`, -138%.
In the case of `COCCN(C)C(=O)Nc1ccn(-c2cccc(C(F)(F)F)c2)n1` it was -2.16%; in that of `NC(=O)C1CCN(C(C(=O)O)c2ccc(Cl)c(C(F)(F)F)c2)CC1` (configuration not stated), -107%.
To `O=C(C1CCS(=O)(=O)CC1)N1C[C@@H]2CC[C@H]1CN(Cc1ccccc1)C2` belongs -2.22%.
Turning to `Cc1occc1CNC(=O)N(CCCO)C1CCc2ccccc21` (configuration not stated), the cytotoxicity at 10 µM was -0.842%.
To `O=C(NCCCn1ccnc1)N1CCCC1c1ccncc1` (configuration not stated) belongs 25.4%; to `FC(F)(F)c1cccc(CNc2nccc(C(F)(F)F)n2)c1`, -19%.
For the compound `CC(C)c1noc(C2CCN(S(=O)(=O)c3cccs3)CC2)n1`, the cytotoxicity at 10 µM worked out at 1.47%.
To `O=C(N[C@@H]1CN(Cc2c[nH]nc2-c2ccccc2)C[C@H]1O)c1cc[nH]n1` belongs 2.8%; to `O=C(NC1CCCN(c2ccccc2Cl)C1)c1ccc(=O)[nH]n1` (configuration not stated), -4.46%; to `Cc1ccc(C(=O)N2CCCC(CNS(C)(=O)=O)C2)o1` (configuration not stated), -16%.
For the compound `Cc1cccc(CNC2CCCc3c2cnn3C)c1` (configuration not stated), the cytotoxicity at 10 µM was -8.77%.
In the case of `CS(=O)(=O)c1ccc(-c2nc(C(=O)N3CCCC3)n3ccccc23)cc1`, the cytotoxicity at 10 µM was 6%.
To `Fc1ccc(-c2n[nH]cc2-c2ccnc(NCCN3CCCC3)n2)cc1` belongs 9.05%.
In the case of `CNC(=O)N1CCC2(CC1)c1ncc(C)n1CCN2C` it was 5.22%.
Regarding `N#Cc1cccnc1OC1CCN(S(=O)(=O)c2c(F)cccc2F)CC1`, the cytotoxicity at 10 µM stood at 5.45%.
In the case of `Cc1nc(NC(=O)NCCCN2CCC(C(N)=O)CC2)sc1C` it was 0.902%.
In the case of `CCN(Cc1noc(CC(C)C)n1)Cc1cccc(F)c1O` it was -44%; in that of `Cc1ccc2cc(CNCCCO)c(=O)[nH]c2c1`, 0.127%.
In the case of `CCn1cc(CN2C[C@@H]3CCCN3C[C@@H]2CCSC)cn1` it was -13.9%; in that of `Cc1cccc(COc2ccc(NC(=O)C(C)NC(N)=O)c(C)c2)c1` (configuration not stated), -28%; in that of `CC(C)N1CCOCC2(CN(Cc3ccccn3)CCO2)C1` (configuration not stated), 6.46%.
With `COc1ccc(NC(=O)c2nc3ccccc3n(C)c2=O)c(OC)c1`, the cytotoxicity at 10 µM is 0.37%.
In the case of `O=S(=O)(NCC1(c2cccs2)CCOCC1)c1ccc2c(c1)OCCO2`, the cytotoxicity at 10 µM is -1.64%.
For `CCC(CO)N(Cc1cccnc1)C(=O)c1ccoc1C` (configuration not stated), the cytotoxicity at 10 µM is -0.0979%.
In the case of `NC(=O)C1CCN(C(=O)CCSCc2ccc(Cl)c(Cl)c2)CC1`, the cytotoxicity at 10 µM was -1.35%.
In the case of `CC(C)(CO)Nc1cc(-c2cn[nH]c2)ncn1` it was -1.44%; in that of `Cn1cnn(Cc2ccccc2F)c1=O`, -3.09%; in that of `Fc1ccc(OCc2nnc([C@H]3CCN(Cc4ccccn4)C3)o2)cc1`, 0.413%.
Regarding `O=C1COC2(CCN(Cc3ccco3)CC2)CN1`, the cytotoxicity at 10 µM was -1.49%.
To `COc1ccc(CN2CCC(C(N)=O)C2)c(Br)c1OC` (configuration not stated) belongs 5.15%.
To `NC(=O)c1cccc(CC2CCN(C(=O)CO)C2)c1` (configuration not stated) belongs -23.7%; to `CN1CCC2(CC1)CC(NC(=O)c1csnn1)c1ccccc1O2` (configuration not stated), -95.4%.
In the case of `CN(Cc1ccc2c(c1)OCCO2)C(=O)Cn1ccccc1=O` it was 1.2%; in that of `O=C(c1ccccc1)N1C[C@H]2CC[C@@H](C1)N(Cc1cc(F)ccc1Cl)C2`, -4.39%.
For `O=C(Nc1ccc2c(c1)C(=O)NC2=O)c1ccc(Cl)s1`, the cytotoxicity at 10 µM was -3.96%.
With `Cn1cc(CN2CCC(c3ccncc3)CC2)cn1`, the cytotoxicity at 10 µM came out at 0.26%.
To `N#Cc1cccc(Cl)c1NCCc1n[nH]c(=O)[nH]1` belongs 60.1%; to `COCCN1CCCC(c2nccnc2-c2cccc(Cl)c2)C1` (configuration not stated), 3.99%.
In the case of `O=C(Cc1ccccc1F)N1CCCCC1c1ccn2ccnc2n1` (configuration not stated) it was -3.83%; in that of `CN(C)C(=O)N1CCN(C(=O)C(c2ccccc2F)N(C)C)CC1` (configuration not stated), -0.665%; in that of `CC(C)C(=O)NS(=O)(=O)c1ccc2c(c1)N(C)CCC2`, -0.447%.
To `CC(C)Oc1cc(N2CCC(N3CCC(O)CC3)CC2)nc(N)n1` belongs -12.2%; to `CCN(CC)C1COc2ccc(Br)cc2C1=O` (configuration not stated), -7.16%.
`CCCn1ncc2c(C(=O)NC(C)Cn3cccn3)cc(C3CC3)nc21` (configuration not stated): the cytotoxicity at 10 µM was -8.97%.
To `Cc1ccc(CN(CCN(C)C)C(=O)Nc2cc(C(N)=O)ccc2C)s1` belongs 13.1%; to `OC[C@H]1CN2CCN(c3ccccn3)C[C@@H]2[C@@H]1c1ccccc1`, -0.0603%; to `N#CCc1ccc(NC(=O)Cn2cc(I)cn2)cc1`, 8.44%.
To `c1cc(-c2nnn3c2COC(CNCc2nccs2)C3)ccn1` (configuration not stated) belongs 1.94%.
Take `CC(=O)Nc1nc(CN2CCCC2c2cnn(C)c2)cs1` (configuration not stated): the cytotoxicity at 10 µM was -11.8%.
With `Cc1cncc(CN2CC[C@@](O)(CNC(=O)c3c[nH]cn3)[C@H](O)C2)c1`, the cytotoxicity at 10 µM is -1.68%.
In the case of `Cn1c(=O)[nH]c(=O)n2c(CC(=O)Nc3c(Cl)cccc3Cl)cnc12` it was 8.52%; in that of `O=c1[nH]c(C2CCOC2)nc2ccc(Br)cc12` (configuration not stated), 7.85%.
Regarding `Cc1nccn1Cc1nnc(C2CCCN(c3ncccc3F)C2)n1C` (configuration not stated), the cytotoxicity at 10 µM was -4.93%.
To `CCC(=O)N1CCC2(CC1)C(c1cccnc1)CC(=O)N2CCOC` (configuration not stated) belongs -94.1%; to `Nc1nc(C2CCN(C(=O)c3cnccn3)CC2)cs1`, -7.33%.
In the case of `CC(C)n1cnnc1CNC(=O)c1cnn(Cc2ccccc2)c1` it was 0.536%; in that of `CC(C)N1CCC[C@H]1C(=O)NCC1CCN(c2cnn(C)c(=O)c2)CC1`, 4.75%; in that of `CCCc1cc(NC2CCc3ncnn3C2)n2ncnc2n1` (configuration not stated), -4.17%.
In the case of `Cn1cnc2c1C(COCc1cccnc1)N(Cc1ccccn1)CC2` (configuration not stated) it was -13.3%.
Turning to `c1ccn2c(C3CCCN3Cc3nc(C4CC4)no3)nnc2c1` (configuration not stated), the cytotoxicity at 10 µM was -2.59%.
In the case of `CCn1c(C2CCCN(Cc3ccc(F)cc3Cl)C2)nn(C)c1=O` (configuration not stated) it was -2.75%; in that of `O=c1c2ccccc2nc2n1CCC2O` (configuration not stated), 7.68%; in that of `c1cc(CNCc2ccnc(N3CCCC3)c2)c2c(c1)OCO2`, 3.21%.
Turning to `COCCN1C[C@@H]2CC[C@H]1CN(C(=O)CCc1c(C)nn(C)c1C)C2`, the cytotoxicity at 10 µM is -8.6%.
To `CN(C)[C@@H]1CO[C@H](CNC(=O)C2CCCC2)[C@H]1O` belongs -0.321%.
To `Cc1ncccc1OC1(C(=O)NCc2noc(C(C)C)n2)CCNCC1` belongs 5.68%.
In the case of `Cc1cc(C(=O)NCc2ccccn2)no1` it was -9.95%; in that of `O=C(COCc1ccccc1)N1CCCC(n2cncn2)C1` (configuration not stated), -8.6%.
For `CCOCc1ccccc1NC(=O)NCC(c1cnn(C)c1)N(C)C` (configuration not stated), the cytotoxicity at 10 µM amounted to 3.96%.
In the case of `O=C(Cc1c[nH]c(=O)[nH]c1=O)N1CCCCC1CCc1cccc(O)c1` (configuration not stated) it was 14.5%; in that of `CN(CC(F)(F)F)C(=O)C1CSCN1C(=O)OC(C)(C)C` (configuration not stated), -0.265%; in that of `Cc1cccc(CN2C[C@@H]3CN(C(=O)c4cnccn4)C[C@@H]3C2=O)c1`, 2.43%.
